The record followed here is ChEMBL document CHEMBL1806459, “Discovery of N-(1-ethylpropyl)-[3-methoxy-5-(2-methoxy-4-trifluoromethoxyphenyl)-6-methyl-pyrazin-2-yl]amine 59 (NGD 98-2): an orally active corticotropin releasing factor-1 (CRF-1) receptor antagonist” (J Med Chem, 2011).

Data set [1] can be described thus: Inhibition of NMDA receptor at 4 uM. The method in brief: (§1)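 Selectivity panel of 69 targets, test compound at 4 μM, a level set by aqueous solubility limits; percent inhibition recorded per target.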
In data set [2] the target is Insulin receptor (Homo sapiens) (UniProt P06213). Briefly: Inhibition of Insulin receptor at 4 uM. In outline:
as §1

Data set [3] has as its target Oxytocin receptor (Homo sapiens) (UniProt P30559). Briefly: Inhibition of Oxytocin receptor at 4 uM. In outline: (§2)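 Single-concentration screen within a 69-target selectivity panel. The test concentration was 4 μM, a level set by the compound's limited aqueous solubility.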
Data set [4] addresses 5-hydroxytryptamine receptor 5A (Homo sapiens) (UniProt P47898). Briefly: Inhibition of Serotonin 5HT5A receptor at 4 uM. The method in brief: as §2
Data set [5] concerns the target 5-hydroxytryptamine receptor 6 (Homo sapiens) (UniProt P50406). Briefly: Inhibition of Serotonin 5HT6 receptor at 4 uM. In outline: as §2
In data set [6] the target is 5-hydroxytryptamine receptor 7 (Homo sapiens) (UniProt P34969). The data set is described as follows: Inhibition of Serotonin 5HT7 receptor at 4 uM. In outline:
as §2

Data set [7] in a line: Inhibition of diltiazem calcium channel at 4 uM. In outline: as §2
Data set [8] concerns the target Corticotropin-releasing factor receptor 1 (Rattus norvegicus, UniProt P35353). The data set is described as follows: Displacement of [125I]-sauvagine from rat CRF-1 receptor expressed in rat cortical membrane after 2 hrs by scintillation counting. The data set is classed as cell membranes. The method in brief: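 Displacement of [125I]-sauvagine binding from rat cortical membrane homogenate with increasing compound concentrations; Ki derived.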
(In general: Displacement assays read how much labelled ligand stays bound in the presence of the test substance.)

The species entered for data set [9] is Rattus norvegicus. Briefly: Metabolic stability in rat assessed as oxidation of isopentyl group. In kind it is ADME, organism-based. The conditions noted are these: in vivo.
Data set [10] is filed under the species Rattus norvegicus. Briefly: Metabolic stability in rat assessed as demethylation of one or both methoxy group. The data set is classed as ADME, organism-based. The conditions noted are these: in vivo.
Data set [11] deals with Rattus norvegicus. The data set is described as follows: Toxicity in Sprague-Dawley rat assessed as effect on horizontal movement at 3 mg/kg, po measured after 3 hrs for 1 hr. In kind it is organism-based. On the set-up: dose 3 mg/kg, route oral. The following applies: in vivo. In outline: (§3)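 Rats not habituated to the test environment, dosed orally at 3, 10 and 30 mg/kg. Spontaneous locomotor activity recorded after dosing: horizontal activity as movement time, plus vertical activity (rearing). Test run to exclude sedation.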

Data set [12] relates to Rattus norvegicus. The data set is described as follows: Toxicity in Sprague-Dawley rat assessed as effect on horizontal movement at 10 mg/kg, po measured after 3 hrs for 1 hr. In kind it is organism-based. On the set-up: dose 10 mg/kg, route oral. The conditions noted are these: in vivo. The method in brief:
as §3

Data set [13] relates to Rattus norvegicus. Briefly: Toxicity in Sprague-Dawley rat assessed as effect on horizontal movement at 30 mg/kg, po measured after 3 hrs for 1 hr. The data set is classed as organism-based. The conditions noted are these: in vivo. Also noted: dose 30 mg/kg, route oral. The method in brief:
as §3

Data set [14] deals with Rattus norvegicus. Briefly: Toxicity in Sprague-Dawley rat assessed as effect on vertical activity at 10 mg/kg, po measured after 3 hrs for 1 hr. The data set is classed as organism-based. On the set-up: dose 10 mg/kg, route oral. The following applies: in vivo. The method in brief: as §3
Data set [15] is described as follows: Ratio of drug level in brain to plasma of rat at 10 mg/kg, po. The data set is classed as ADME, organism-based. The following applies: read-out: BPR. Also noted: dose 10 mg/kg, route oral. The method in brief: (§4)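 Rat pharmacokinetics: compounds given iv (1 or 3 mg/kg) and po (5 or 10 mg/kg) in 2% Vitamin E TPGS (tocopheryl polyethylene glycol 1000 succinate). Plasma sampled over 24 h for Cmax, Tmax, AUC0–24 h, T1/2, clearance, Vss and oral bioavailability. Brain to plasma ratio also measured.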

The target of data set [16] is Type-1 angiotensin II receptor (Homo sapiens) (UniProt P30556). The data set is described as follows: Inhibition of angiotensin AT1 receptor at 4 uM. The method in brief:
as §2

Data set [17] concerns the target Cholecystokinin receptor type A (Homo sapiens) (UniProt P32238). Briefly: Inhibition of cholecystokinin CCKA receptor at 4 uM. The method in brief:
as §2

Data set [18] can be described thus: Inhibition of GABA-B at 4 uM. The method in brief: as §1
A short description of data set [19]: Cmax in rat at 1 mg/kg, iv. The data set is classed as ADME, organism-based. Also noted: dose 1 mg/kg, route intravenous. The following applies: in vivo. The method in brief: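 Rat PK, intravenous arm of a paired iv/po study. Dosed in 2% Vitamin E TPGS (tocopheryl polyethylene glycol 1000 succinate). Parameters derived from plasma: Cmax, AUC0–24 h, terminal T1/2.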

Data set [20] is described as follows: Half life in rat at 10 mg/kg, po. The data set is classed as ADME, organism-based. Also noted: dose 10 mg/kg, route oral. The following applies: in vivo.
For data set [21], the system named is Rattus norvegicus. Briefly: Volume of distribution at steady state in rat at 10 mg/kg, po. The data set is classed as ADME, organism-based. The following applies: in vivo. Also noted: dose 10 mg/kg, route oral. In outline:
as §4

The target in data set [22] is Corticotropin-releasing factor receptor 1 (Homo sapiens) (UniProt P34998). The following applies: IMR-32, 10 uM.
Chain of Corticotropin-releasing factor receptor 1 (Homo sapiens) (P34998 whole entry): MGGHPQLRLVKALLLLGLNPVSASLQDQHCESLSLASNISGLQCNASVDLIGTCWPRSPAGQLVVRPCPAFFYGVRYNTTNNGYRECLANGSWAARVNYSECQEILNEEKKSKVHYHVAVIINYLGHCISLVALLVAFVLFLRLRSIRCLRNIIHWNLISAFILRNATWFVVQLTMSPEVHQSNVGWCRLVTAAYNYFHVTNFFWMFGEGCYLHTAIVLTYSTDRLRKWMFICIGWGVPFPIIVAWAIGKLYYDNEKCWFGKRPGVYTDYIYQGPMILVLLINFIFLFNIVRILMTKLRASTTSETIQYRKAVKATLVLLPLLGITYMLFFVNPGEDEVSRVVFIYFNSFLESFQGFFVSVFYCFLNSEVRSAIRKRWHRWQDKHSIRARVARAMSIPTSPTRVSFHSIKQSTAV

Activity calls are given as the source filed them. The rule behind the calls is not given here.

Chain of Insulin receptor (Homo sapiens) (P06213 28-758 limits assumed): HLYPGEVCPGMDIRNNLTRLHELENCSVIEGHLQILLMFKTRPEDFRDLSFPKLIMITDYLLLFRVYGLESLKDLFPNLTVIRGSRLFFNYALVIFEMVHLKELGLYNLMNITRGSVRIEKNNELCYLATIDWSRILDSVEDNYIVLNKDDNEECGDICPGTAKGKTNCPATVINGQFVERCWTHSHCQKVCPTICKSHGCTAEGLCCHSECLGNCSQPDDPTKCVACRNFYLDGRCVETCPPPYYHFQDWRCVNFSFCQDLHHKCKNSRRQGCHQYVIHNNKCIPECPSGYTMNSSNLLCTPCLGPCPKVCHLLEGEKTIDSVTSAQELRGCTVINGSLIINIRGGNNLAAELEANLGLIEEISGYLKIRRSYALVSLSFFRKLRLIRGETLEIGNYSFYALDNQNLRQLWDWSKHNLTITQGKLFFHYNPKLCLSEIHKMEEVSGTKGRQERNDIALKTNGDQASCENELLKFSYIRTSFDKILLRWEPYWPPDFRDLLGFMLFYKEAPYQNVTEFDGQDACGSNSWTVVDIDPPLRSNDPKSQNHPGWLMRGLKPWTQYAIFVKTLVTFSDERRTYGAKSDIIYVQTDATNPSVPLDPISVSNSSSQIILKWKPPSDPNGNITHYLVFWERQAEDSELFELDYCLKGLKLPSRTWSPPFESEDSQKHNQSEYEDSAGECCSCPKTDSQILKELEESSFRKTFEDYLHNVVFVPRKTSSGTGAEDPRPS
Chain of Insulin receptor (Homo sapiens) (P06213 763-1382 limits assumed): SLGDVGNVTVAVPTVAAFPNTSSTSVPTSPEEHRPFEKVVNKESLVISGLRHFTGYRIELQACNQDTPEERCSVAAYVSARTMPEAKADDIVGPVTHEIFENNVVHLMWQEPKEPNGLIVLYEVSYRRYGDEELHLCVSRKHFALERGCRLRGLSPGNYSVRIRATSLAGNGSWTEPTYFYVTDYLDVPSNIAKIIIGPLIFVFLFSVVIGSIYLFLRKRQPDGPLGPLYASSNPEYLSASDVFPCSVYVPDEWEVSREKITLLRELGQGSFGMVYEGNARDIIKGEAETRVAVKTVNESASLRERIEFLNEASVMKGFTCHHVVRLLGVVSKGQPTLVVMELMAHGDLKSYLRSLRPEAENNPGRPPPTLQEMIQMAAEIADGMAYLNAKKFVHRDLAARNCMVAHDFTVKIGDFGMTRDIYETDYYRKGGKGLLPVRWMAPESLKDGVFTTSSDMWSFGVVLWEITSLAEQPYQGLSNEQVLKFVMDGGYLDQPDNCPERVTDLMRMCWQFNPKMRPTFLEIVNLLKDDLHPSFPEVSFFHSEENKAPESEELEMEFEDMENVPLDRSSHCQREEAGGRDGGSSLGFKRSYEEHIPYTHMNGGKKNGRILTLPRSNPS
Chain of Cholecystokinin receptor type A (Homo sapiens) (P32238 whole entry): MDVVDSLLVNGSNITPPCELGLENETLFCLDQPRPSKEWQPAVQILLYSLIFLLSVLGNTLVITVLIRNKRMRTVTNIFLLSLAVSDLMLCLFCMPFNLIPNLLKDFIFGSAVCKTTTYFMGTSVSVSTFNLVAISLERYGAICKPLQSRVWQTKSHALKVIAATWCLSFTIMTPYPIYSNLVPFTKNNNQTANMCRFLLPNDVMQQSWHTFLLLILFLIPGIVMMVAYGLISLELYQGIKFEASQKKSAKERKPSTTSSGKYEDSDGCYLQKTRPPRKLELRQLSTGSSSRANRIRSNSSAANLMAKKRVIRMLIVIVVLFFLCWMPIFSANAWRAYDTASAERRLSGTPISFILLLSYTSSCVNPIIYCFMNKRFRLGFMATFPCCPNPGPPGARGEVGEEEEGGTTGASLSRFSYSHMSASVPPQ
Chain of 5-hydroxytryptamine receptor 5A (Homo sapiens) (P47898 whole entry): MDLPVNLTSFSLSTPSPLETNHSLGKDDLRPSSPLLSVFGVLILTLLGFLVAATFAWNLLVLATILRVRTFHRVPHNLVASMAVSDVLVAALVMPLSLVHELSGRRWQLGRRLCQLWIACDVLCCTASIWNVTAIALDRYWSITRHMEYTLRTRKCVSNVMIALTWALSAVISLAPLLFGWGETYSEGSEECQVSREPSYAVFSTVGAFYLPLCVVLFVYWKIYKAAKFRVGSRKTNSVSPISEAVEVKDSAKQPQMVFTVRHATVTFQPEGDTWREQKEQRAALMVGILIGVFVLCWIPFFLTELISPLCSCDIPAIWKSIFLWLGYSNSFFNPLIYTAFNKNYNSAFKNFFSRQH
Chain of 5-hydroxytryptamine receptor 6 (Homo sapiens) (P50406 whole entry): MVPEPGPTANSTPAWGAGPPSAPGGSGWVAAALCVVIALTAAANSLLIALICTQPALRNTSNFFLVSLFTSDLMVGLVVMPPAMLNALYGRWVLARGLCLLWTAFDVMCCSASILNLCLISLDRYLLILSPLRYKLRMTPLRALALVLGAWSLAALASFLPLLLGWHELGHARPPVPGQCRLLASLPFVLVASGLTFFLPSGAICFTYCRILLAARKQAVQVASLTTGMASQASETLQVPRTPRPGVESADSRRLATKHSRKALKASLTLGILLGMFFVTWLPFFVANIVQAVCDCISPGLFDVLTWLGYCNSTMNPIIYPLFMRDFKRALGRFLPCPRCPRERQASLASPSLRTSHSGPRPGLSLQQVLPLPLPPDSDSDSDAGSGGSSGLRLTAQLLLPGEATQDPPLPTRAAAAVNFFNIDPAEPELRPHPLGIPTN
Chain of Corticotropin-releasing factor receptor 1 (P35353 whole entry): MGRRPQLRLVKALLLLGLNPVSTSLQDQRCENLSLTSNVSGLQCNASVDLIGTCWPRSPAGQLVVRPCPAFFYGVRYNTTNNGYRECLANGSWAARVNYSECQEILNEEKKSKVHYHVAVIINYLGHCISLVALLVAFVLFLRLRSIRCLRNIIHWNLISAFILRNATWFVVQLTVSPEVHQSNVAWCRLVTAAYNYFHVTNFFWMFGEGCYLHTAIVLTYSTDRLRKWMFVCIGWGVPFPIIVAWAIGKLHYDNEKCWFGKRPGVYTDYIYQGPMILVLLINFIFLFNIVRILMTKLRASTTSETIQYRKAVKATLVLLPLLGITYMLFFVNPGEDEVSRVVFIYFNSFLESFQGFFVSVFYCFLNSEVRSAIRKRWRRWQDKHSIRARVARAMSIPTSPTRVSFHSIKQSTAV
Chain of 5-hydroxytryptamine receptor 7 (Homo sapiens) (P34969 whole entry): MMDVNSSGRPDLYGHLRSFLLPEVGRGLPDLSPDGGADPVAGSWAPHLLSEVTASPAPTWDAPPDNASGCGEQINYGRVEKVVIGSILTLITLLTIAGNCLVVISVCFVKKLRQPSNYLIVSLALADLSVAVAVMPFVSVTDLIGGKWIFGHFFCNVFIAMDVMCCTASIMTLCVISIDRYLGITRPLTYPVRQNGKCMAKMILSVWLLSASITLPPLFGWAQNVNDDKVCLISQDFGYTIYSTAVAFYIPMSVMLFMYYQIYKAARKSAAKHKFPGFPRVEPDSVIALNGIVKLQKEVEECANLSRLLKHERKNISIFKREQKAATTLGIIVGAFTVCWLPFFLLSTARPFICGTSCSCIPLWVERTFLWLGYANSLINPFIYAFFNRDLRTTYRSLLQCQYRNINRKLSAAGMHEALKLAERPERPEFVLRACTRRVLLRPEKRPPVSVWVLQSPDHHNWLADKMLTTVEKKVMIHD
Chain of Type-1 angiotensin II receptor (Homo sapiens) (P30556 whole entry): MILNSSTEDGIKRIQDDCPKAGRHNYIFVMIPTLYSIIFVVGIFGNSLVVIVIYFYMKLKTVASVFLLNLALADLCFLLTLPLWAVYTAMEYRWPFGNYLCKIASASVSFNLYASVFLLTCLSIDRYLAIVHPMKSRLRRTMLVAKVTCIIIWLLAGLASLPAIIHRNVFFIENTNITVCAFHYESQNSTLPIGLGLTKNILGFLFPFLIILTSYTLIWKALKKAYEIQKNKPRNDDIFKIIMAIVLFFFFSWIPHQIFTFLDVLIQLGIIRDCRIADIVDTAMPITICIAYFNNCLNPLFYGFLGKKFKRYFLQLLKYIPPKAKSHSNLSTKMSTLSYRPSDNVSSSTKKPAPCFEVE
Chain of Oxytocin receptor (Homo sapiens) (P30559 whole entry): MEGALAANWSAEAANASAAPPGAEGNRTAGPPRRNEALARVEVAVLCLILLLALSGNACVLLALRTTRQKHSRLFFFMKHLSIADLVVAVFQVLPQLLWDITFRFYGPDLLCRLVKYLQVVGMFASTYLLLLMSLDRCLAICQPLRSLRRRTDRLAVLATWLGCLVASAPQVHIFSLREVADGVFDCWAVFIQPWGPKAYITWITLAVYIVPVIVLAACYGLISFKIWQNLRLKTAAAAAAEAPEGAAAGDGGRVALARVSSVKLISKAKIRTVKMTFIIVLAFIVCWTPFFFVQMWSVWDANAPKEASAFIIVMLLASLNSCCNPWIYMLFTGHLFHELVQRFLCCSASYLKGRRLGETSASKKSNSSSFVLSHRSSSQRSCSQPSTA

For orientation: inhibition means the share of the control response that was lost under treatment. By Ki is commonly meant the equilibrium dissociation constant of an inhibitor or competing ligand from its target. Low readings indicate tighter binding, high ones weaker binding. A word on the Cmax: it is the highest concentration seen after dosing. Usually half-life stands for how long it takes for the measured level to halve. Take `CCC(CC)Nc1nc(C)c(-c2ccc(OC(F)(F)F)cc2OC)nc1OC`: the inhibition in data set [1], in [2], in data set [3], in [4], in [5] and in data set [6] was > 16% each time. The inhibition in data set [7], in data set [16], in data set [17] and in data set [18] was > 16% in each case. In data set [8], this compound gave a Ki of 9.8 nM. The Stability entry in the data set filed under Rattus norvegicus [9] and in the data set filed under Rattus norvegicus [10] was “Unstable” in each case. The Activity entry in the data set on Rattus norvegicus [11], in the data set with Rattus norvegicus [12], in the data set on Rattus norvegicus [13] and in the data set with Rattus norvegicus [14] was “Non-toxic” each time. Besides, the Kp in [15] turned out to be 5.4. Further, the Cmax in data set [19] worked out at 456 ng/mL. The compound further showed a half-life in data set [20] of 8.4 h. The compound also displayed a Vdss in the data set on Rattus norvegicus [21] of 7.8 L/kg. For the same compound, the inhibition result in data set [22] was “inactive”.
